The source made the active and inactive calls.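 Rule for the calls: active = compound at least 90% bound to plasma protein at 1 µM; inactive = the rest.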
Test system: human plasma protein binding, RED dialysis, LC/MS/MS
Assay: fraction bound to human plasma proteins – biochemical, rapid equilibrium dialysis, LC/MS/MS, ADME assay, late-stage follow-up (AID 1617)
Conditions: stronger effect = higher value
Summary of the method: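 material = Compound-spiked plasma dialysed against buffer by equilibrium dialysis | incubation = dialysis 4 h at 37 °C with 300 rpm shaking | evaluation = percent bound, 100 minus free percentage from buffer-to-plasma concentration ratio | detection = LC/MS/MS of matrix-matched buffer-side and plasma-side aliquots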

SMILES: Cc1cc(OCC(=O)Nc2ncn[nH]2)ccc1Cl
- plasma protein bound (at 1 µM): 27.9% (inactive)
- plasma protein bound (percent bound, at 10 µM): 16.8%
